MrgX1 antagonist = human MrgX1 receptor antagonism, primary screen; Q96LB2; MRGX1-HEK293 calcium flux, Fluo-4, BAM8-22 antagonism; hits give low values; AID 588676; actives 1.3% (n = 310,000); B-score at 10 µM;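 active = calcium-response B-score plate-corrected more than 3 library SD below zero, starting fluorescence within 5 deviations, no agonist response on first addition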;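 note: peak minus trough fluorescence over baseline after final BAM8-22 challenge near maximal dose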
Target sequence (Q96LB2 whole entry, looked up): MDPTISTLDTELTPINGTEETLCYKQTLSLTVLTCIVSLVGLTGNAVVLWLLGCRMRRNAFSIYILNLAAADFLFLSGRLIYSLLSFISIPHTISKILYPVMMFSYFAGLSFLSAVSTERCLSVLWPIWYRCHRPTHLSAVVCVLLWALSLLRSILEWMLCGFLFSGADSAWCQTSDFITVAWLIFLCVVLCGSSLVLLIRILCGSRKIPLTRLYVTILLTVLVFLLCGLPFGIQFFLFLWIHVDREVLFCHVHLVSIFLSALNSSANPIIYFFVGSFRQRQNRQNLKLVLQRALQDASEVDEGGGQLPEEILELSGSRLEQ
MrgX1 PAM = allosterically activates human MrgX1 receptor signaling; Q96LB2; MrgX1-HEK293, Fluo-4 calcium flux, FDSS; hits give high values; B-score at 10 µM; actives 0.63% (n = 310,000);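 active = plate-corrected calcium response at least 3 library SD above typical, normal starting fluorescence, not activating the receptor alone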;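 note: compound read alongside a low EC10 to EC30 dose of BAM8-22 agonist; peak minus trough fluorescence over baseline measured at the second addition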
RGS4 inh = inhibitors of human RGS4. P49798. HEK293 M3R/RGS4 inducible, Fluo-4 calcium flux; hits give high values; triggered by carbachol at its EC20. B-score at 10 µM. actives 0.45% (n = 310,000);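 active = B-score, a plate-corrected calcium signal, over three deviations above library mean, with baseline fluorescence within five deviations of library mean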;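 note: RGS4 expression induced by doxycycline in cells with stable M3 receptor; B-score is computed from the integrated fluorescence ratio over baseline after carbachol; higher B-score means a larger calcium signal and so more RGS4 inhibition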
Target sequence (P49798 whole entry, looked up): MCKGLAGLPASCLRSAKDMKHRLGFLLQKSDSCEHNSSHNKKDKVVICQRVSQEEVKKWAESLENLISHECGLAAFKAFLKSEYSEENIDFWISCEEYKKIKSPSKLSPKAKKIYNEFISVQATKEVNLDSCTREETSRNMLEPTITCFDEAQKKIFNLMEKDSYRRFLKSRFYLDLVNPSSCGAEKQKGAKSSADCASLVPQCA
RGS4 act = potentiators or activators of RGS4 | HEK293 M3R/inducible RGS4, carbachol calcium flux Fluo4; hits give low values | B-score at 10 µM | actives 0.92% (n = 310,000);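 active = B-score of the integrated calcium signal more than 4 SD below the library mean, with starting fluorescence not abnormally high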;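 note: negative B-score means reduced calcium response which marks RGS4 activation or potentiation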
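Material: Inducible-RGS4 HEK293 cells carrying M3 receptor; also added: carbachol at ECmax as muscarinic agonist stimulus; incubation: compound preincubation 20 min at room temperature before agonist; signal: Fluo4-AM (2 µM) calcium-flux fluorescence, kinetic read; measure: integrated calcium ratio converted to B score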
MrgX1 agonist = human MrgX1 receptor agonism, primary screen | MrgX1-HEK293 cells, Fluo-4 calcium fluorescence, agonist mode; hits give high values | B-score at 10 µM | actives 0.44% (n = 310,000) | AID 588627;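 active = calcium response B-score plate-corrected fluorescence ratio at least 3 library SD, with starting fluorescence B-score inside 5 SD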
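Test system: HEK293 cells stably expressing human MrgX1 receptor; amount: 15,000 cells per well; doses: compound delivered in addition one of three; times: overnight plating before 1 h dye loading; detection: Fluo-4 NW calcium-flux fluorescence, kinetic read; read-out basis: B-scored fluorescence response ratio; controls: positive and negative controls per plate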
An asterisk follows results filed as active; i = inactive; x = no result shown. Shown are actives, neighbours in structure and some others; about 3.5% of the full set was active somewhere.

SMILES	MrgX1 antagonist	MrgX1 PAM	RGS4 inh	RGS4 act	MrgX1 agonist
NC(=S)NN=C1C2CC3CC(C2)CC1C3	i	8.59*	i	i	i
O=C(NCc1ccccc1)N1CCNCC1	i	i	i	i	i
CCCCCCN(C(=O)CCCCCN1C(=O)NC(c2ccc(-c3ccccc3)cc2)C(C(=O)OCc2ccccc2)=C1C)C(C)C(=O)NCCCC (stereo not given)	-4.59*	i	i	i	i
CC(C)CN(C(=O)COc1ccc(C(C)(C)C)cc1)C1CCS(=O)(=O)C1 (stereo not given)	i	i	i	i	i
COc1ccc2c(c1)N(C)/C(=C/c1cccc[n+]1C)S2	-5.76*	i	i	-9.42*	i
Cc1ccc(C)c(N2CCN(C(=O)CCCN3C(=S)NC(C)(C)CC3C)CC2)c1 (stereo not given)	-4.62*	i	i	i	i
CN1CCC(Oc2ccccc2Sc2ccc(C(F)(F)F)cc2)CC1	i	i	i	i	i
CNC(=O)c1c[nH]c2ccc(S(=O)(=O)Nc3cccc(SC)c3)cc2c1=O	i	i	i	i	i
CCOCCOC(=O)C(C)Oc1ccc(Oc2nc(Cl)ccc2Cl)cc1 (stereo not given)	-8.48*	i	i	i	i
COc1ccc(/C=C/C(=O)c2cc(Cl)ccc2O)c(OC)c1	i	i	i	i	i
CCOc1ccc(S(=O)(=O)N2CCN=C2c2ccccc2)cc1	i	i	i	i	i
Clc1ccc(-n2nnnc2-c2cnc(-c3ccncc3)nc2-c2cccs2)cc1	i	i	i	i	i
CN(C)CCNc1nc(-c2ccco2)c2c(c1C#N)CC(C)(C)OC2	i	i	i	i	i
CC(C)C(=O)O/N=C(\N)c1ccc(Oc2ccc(Cl)cc2)c([N+](=O)[O-])c1	i	i	i	-8.6*	i
CCOc1ccccc1C(=O)Nc1ccc2c(c1)C(=O)NC2=O	i	i	i	i	i
Cc1ccc(S(=O)(=O)N2[C@@H](c3ccccc3)C(C(=O)O)=CC[C@H]2c2ccc3c(c2)OCO3)cc1	i	10*	x	x	i
CCCCOc1ccc(C2=CSC3=NCCN23)cc1[N+](=O)[O-]	i	i	i	-7.36*	i
CCCc1nc2ccc(NC(=O)c3ccco3)cc2c(=O)n1Cc1ccc(Cl)cc1	-6.71*	i	i	i	i
CCOc1cc2[nH]c(=O)n(CCCC(=O)NCc3ccco3)c(=O)c2cc1OCC	i	i	i	i	i
O=C(N/C(=C\c1ccccc1)C(=O)N1CCCCC1)c1ccc(Br)o1	i	i	i	i	i
N#CCCn1c(C2CCCCC2)nc2ccccc21	i	i	i	i	i
Cc1cccc(C(=O)O/N=C2/CC3CCC2(C)C3(C)C)c1 (stereo not given)	i	8.19*	i	i	i
Cc1nc(C)c(-c2nnc(-c3ccc(C(C)(C)C)cc3)o2)cc1C(=O)NN	-6.01*	i	i	i	i
O=[N+]([O-])c1ccc(N/N=C/c2cn(-c3ccccc3)nc2-c2ccccc2)cc1	-4.54*	i	i	i	i
COc1ccc(OC)c(-c2cc(C(=O)N3CCN(c4ncccn4)CC3)c3ccccc3n2)c1	i	i	i	-7.12*	i
SMILES	MrgX1 antagonist	MrgX1 PAM	RGS4 inh	RGS4 act	MrgX1 agonist
CC(C)C[C@@H](COc1ccccc1)N1CCN(CCc2ccccc2)CCC1=O	i	11.1*	i	i	i
NC(=S)NN=C1c2cc(OCCN3CCOCC3)ccc2-c2ccc(OCCN3CCOCC3)cc21	i	i	i	-7.38*	i
CCCOc1ccc(C(=O)NNC(=S)NC(=O)c2ccccc2[N+](=O)[O-])cc1	i	8.39*	i	i	i
Cc1c(O)ccc(/C=N/Nc2nc(-c3cccnc3)nc3ccccc23)c1O	i	i	i	-8.06*	i
CCCCN(CCCC)c1nc2ccccc2nc1C(C#N)C(=O)NCCCOC (stereo not given)	i	i	i	-9.47*	i
COc1ccc(N2CCN(C(=O)c3cc(-c4cc(OC)ccc4OC)nc4ccccc34)CC2)cc1	i	i	i	-7.03*	i
COC(=O)c1cc(C)sc1NC(=O)CN1CCN(C(=O)C2CCCO2)CC1 (stereo not given)	i	i	i	i	i
CCN1/C(=C/c2cc[n+](C)cc2)C=Cc2cc(C)ccc21	-6.98*	i	x	x	i
COc1ccc(-c2noc(CCC(=O)N3CCC(C)CC3)n2)cc1	i	i	i	i	i
O=C(COC(=O)C12CC3CC(CC(C3)C1)C2)Nc1ccc([N+](=O)[O-])cc1Cl	-6.64*	i	i	i	i
COc1ccc(NC(=O)C(Cc2ccccc2)NC(=O)c2ccco2)cc1OC (stereo not given)	i	i	i	i	i
Cc1ccccc1OCC(=O)Nc1ccc2c(c1)Cc1ccccc1-2	i	i	i	i	i
COc1ccc(/C=C/C(=O)c2ccc(Cl)cc2)c(OC)c1	-4.89*	i	i	i	i
Cc1oc(-c2ccc(Cl)cc2)nc1CS(=O)CC(=O)NCc1ccc2c(c1)OCO2 (stereo not given)	-4.86*	i	i	i	i
CCCc1cc(=O)oc2cc(C)cc(O)c12	i	i	i	i	35*
Cc1cc2oc(=O)cc(CN3CCN(Cc4ccc5c(c4)OCO5)CC3)c2cc1C	i	i	i	i	i
COc1cccc(/C=C/C(=O)c2ccc(NC3=NCCCS3)cc2)c1	i	i	i	i	44.9*
CCCCC(CC)C(=O)Nc1ncc([N+](=O)[O-])s1 (stereo not given)	i	7.41*	i	i	i
N#C/C(=C/c1ccc(-c2cc(C(=O)O)cc(C(=O)O)c2)o1)c1nc2ccccc2s1	i	i	i	i	27*
CC1(C)CC(=O)C(C(c2ccc(Br)cc2)C2C(=O)CC(C)(C)CC2=O)C(=O)C1	i	i	i	i	41*
Cc1cc(C)c2oc(C(=O)Nc3nnc(C(C)C)s3)cc(=O)c2c1	i	i	i	i	i
O=C(NCCOc1ccccc1)c1ccccc1Cl	i	i	i	i	i
CCOC(=O)C(=Cc1ccc(F)cc1)C(=O)OCC	i	7.52*	i	i	i
Cc1ccc(O)c(Sc2cc(C)ccc2O)c1	i	i	i	i	29.2*
